Consider six molecules from ChEMBL document CHEMBL4251655 (Eur J Med Chem, 2018).

For assay [1], the target named is Mitogen-activated protein kinase 1 (Homo sapiens) (UniProt P28482). The experiment in a line: Inhibition of recombinant full length human GST-tagged MAPK1 expressed in Escherichia coli at 1 uM relative to control. In short, it runs like this:
(§1)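 Forty-kinase selectivity panel; each compound tested at a single 1 µM concentration in the presence of 1 mM ATP; result given as percent inhibition.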

Assay [2] deals with Angiopoietin-1 receptor (Homo sapiens) (UniProt Q02763). The experiment in a line: Inhibition of recombinant human GST-tagged TEK (817 to 1101 residues) expressed in baculovirus expression system at 1 uM relative to control. The method, boiled down: as §1
Chain of Angiopoietin-1 receptor (Homo sapiens) (Q02763 whole entry, the tested form may be a part): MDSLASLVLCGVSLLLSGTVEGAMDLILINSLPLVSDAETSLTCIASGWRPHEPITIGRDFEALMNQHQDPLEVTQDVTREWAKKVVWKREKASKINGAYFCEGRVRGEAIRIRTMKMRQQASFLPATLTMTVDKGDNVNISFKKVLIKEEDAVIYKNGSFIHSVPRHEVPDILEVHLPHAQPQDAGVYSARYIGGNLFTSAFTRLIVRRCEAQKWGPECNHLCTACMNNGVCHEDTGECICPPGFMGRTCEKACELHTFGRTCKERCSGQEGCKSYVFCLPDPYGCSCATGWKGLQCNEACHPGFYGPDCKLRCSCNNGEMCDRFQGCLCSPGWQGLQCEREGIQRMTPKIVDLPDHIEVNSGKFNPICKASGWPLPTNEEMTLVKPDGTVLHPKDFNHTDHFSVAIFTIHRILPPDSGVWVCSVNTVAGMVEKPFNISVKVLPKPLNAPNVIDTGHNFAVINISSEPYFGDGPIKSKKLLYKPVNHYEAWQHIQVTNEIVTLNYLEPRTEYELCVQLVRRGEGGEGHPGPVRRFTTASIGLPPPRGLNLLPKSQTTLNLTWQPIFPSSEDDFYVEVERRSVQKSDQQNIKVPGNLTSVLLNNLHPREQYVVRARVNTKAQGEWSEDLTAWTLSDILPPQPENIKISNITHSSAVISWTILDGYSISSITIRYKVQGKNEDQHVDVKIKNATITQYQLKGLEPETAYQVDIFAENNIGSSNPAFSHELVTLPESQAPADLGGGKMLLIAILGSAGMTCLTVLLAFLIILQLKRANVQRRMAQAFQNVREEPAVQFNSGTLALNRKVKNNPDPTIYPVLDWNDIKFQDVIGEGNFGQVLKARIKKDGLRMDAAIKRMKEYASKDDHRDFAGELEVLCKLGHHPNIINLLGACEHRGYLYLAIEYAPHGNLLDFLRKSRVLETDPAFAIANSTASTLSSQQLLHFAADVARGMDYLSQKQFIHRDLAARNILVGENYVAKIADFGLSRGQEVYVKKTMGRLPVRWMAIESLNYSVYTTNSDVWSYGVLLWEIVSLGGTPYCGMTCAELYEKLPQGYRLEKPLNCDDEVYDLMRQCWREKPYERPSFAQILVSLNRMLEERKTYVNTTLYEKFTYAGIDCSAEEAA
The target of assay [3] is RAC-alpha serine/threonine-protein kinase (Homo sapiens) (UniProt P31749). The experiment in a line: Inhibition of recombinant full length human His-tagged AKT1 expressed in baculovirus expression system at 1 uM relative to control. In short, it runs like this: as §1
Chain of RAC-alpha serine/threonine-protein kinase (Homo sapiens) (P31749 whole entry): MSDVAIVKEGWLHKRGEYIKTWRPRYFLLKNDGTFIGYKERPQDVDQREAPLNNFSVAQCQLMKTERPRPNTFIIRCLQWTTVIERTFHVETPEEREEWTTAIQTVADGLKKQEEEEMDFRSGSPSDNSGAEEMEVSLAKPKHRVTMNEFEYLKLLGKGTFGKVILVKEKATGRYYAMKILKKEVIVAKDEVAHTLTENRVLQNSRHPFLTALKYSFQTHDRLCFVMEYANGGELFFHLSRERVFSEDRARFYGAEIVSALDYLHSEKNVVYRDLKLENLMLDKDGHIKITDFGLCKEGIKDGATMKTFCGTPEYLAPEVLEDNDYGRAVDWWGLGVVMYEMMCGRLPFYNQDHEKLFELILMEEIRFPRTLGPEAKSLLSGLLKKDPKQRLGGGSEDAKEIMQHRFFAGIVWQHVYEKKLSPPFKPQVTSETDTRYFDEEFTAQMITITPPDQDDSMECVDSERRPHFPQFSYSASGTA
In assay [4] the target is T1, Aurora kinase A (Homo sapiens) (UniProt O14965).
T1 sequence (whole entry): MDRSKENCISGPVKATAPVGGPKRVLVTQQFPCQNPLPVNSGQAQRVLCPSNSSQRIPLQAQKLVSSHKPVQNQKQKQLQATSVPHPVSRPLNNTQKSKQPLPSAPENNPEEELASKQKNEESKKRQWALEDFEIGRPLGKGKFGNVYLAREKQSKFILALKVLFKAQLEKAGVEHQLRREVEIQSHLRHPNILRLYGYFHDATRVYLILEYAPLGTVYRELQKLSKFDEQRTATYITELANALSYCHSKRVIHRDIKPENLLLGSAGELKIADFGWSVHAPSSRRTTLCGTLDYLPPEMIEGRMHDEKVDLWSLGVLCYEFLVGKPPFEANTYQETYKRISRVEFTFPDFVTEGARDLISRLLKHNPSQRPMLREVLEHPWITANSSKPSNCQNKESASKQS
The experiment in a line: Inhibition of recombinant full length human His-tagged AURKA expressed in baculovirus expression system at 1 uM relative to control. The method, boiled down:
as §1

Assay [5] addresses T2, Serine/threonine-protein kinase 3 (Homo sapiens) (UniProt Q13188).
T2 sequence (whole entry): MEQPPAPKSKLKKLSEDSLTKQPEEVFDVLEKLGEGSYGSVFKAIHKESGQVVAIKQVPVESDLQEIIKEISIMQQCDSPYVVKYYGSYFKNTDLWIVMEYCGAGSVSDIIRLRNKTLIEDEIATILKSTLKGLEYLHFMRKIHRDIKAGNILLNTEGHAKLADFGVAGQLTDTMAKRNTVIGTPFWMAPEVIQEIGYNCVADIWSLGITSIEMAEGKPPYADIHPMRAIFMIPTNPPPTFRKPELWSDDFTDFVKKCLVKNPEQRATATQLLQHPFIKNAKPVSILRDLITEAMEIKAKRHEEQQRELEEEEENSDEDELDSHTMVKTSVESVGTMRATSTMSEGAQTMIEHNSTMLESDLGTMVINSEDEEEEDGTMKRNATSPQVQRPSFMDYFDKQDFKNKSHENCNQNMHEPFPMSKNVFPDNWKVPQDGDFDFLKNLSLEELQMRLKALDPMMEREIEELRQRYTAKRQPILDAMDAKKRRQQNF
The experiment in a line: Inhibition of recombinant human full length GST-tagged STK3 expressed in baculovirus expression system at 1 uM relative to control. The method, boiled down:
as §1

Assay [6] addresses T3, Serine/threonine-protein kinase TAO2 (Homo sapiens) (UniProt Q9UL54).
T3 sequence (whole entry): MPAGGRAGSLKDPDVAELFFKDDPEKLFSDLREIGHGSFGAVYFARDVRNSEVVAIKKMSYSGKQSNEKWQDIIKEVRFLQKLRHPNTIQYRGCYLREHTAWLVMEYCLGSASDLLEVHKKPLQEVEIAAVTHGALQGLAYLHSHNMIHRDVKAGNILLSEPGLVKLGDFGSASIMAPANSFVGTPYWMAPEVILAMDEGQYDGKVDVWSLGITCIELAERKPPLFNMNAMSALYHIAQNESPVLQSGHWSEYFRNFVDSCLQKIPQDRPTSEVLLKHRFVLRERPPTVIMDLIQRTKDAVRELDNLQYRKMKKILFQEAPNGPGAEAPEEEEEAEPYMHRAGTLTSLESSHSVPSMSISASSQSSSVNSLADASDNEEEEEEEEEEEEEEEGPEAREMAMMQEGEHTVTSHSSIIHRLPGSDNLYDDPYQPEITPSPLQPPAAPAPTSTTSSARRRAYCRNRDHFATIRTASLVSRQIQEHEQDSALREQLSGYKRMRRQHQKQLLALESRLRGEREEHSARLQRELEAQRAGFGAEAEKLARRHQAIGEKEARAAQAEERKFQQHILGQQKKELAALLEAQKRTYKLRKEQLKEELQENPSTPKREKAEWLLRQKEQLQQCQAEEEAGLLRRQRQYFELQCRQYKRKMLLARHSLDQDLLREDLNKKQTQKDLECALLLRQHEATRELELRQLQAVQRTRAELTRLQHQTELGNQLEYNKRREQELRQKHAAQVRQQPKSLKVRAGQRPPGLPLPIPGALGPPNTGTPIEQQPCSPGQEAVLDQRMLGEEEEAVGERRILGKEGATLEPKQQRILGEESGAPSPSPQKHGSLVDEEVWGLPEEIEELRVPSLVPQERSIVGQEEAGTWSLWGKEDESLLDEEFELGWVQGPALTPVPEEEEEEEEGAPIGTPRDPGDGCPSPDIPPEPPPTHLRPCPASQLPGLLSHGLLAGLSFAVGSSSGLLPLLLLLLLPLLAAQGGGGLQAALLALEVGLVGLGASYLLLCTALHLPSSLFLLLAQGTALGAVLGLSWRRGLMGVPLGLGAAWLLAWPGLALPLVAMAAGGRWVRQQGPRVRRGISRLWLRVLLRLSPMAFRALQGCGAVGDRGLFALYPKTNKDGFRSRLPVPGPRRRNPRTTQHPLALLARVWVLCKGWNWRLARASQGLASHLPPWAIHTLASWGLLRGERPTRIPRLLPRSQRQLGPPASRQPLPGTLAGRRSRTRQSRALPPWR
Nature of the assay: Inhibition of recombinant human GST-tagged TAOK2 expressed in baculovirus expression system at 1 uM relative to control. In short, it runs like this: as §1

In assay [7] the target is CDK2/Cyclin A2 (Homo sapiens) (UniProt P24941+P20248). The experiment in a line: Inhibition of recombinant full length human His-tagged CDK2/Cyclin-A expressed in baculovirus expression system at 1 uM relative to control. The method, boiled down:
as §1

Assay [8] concerns the target Myosin light chain kinase 2, skeletal/cardiac muscle (Homo sapiens) (UniProt Q9H1R3). Nature of the assay: Inhibition of recombinant human full length GST-tagged MYLK2 expressed in baculovirus expression system at 1 uM relative to control. The method, boiled down: as §1
In assay [9] the target is MAP kinase-activated protein kinase 2 (Homo sapiens) (UniProt P49137). The experiment in a line: Inhibition of recombinant full length human His-tagged MAPKAPK2 expressed in Escherichia coli at 1 uM relative to control. The method, boiled down: as §1
Chain of MAP kinase-activated protein kinase 2 (Homo sapiens) (P49137 whole entry, looked up, the tested form may be a part): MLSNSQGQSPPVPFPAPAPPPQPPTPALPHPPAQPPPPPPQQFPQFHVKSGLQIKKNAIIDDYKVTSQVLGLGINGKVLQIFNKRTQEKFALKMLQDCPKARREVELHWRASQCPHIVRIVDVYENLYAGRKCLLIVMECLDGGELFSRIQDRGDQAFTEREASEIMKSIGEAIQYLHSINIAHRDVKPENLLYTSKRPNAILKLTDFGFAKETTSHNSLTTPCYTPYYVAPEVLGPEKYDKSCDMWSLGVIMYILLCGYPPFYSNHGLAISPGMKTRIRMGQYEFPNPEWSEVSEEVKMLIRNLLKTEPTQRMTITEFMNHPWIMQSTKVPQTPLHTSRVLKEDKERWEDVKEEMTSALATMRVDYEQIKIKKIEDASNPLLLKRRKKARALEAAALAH
The target of assay [10] is Rho-associated protein kinase 1 (Homo sapiens) (UniProt Q13464). Nature of the assay: Inhibition of recombinant human GST-tagged ROCK1 (1 to 535 residues) expressed in baculovirus expression system at 1 uM relative to control. In short, it runs like this:
as §1

In assay [11] the target is Insulin receptor (Homo sapiens) (UniProt P06213). The experiment in a line: Inhibition of recombinant human GST-tagged INSR cytoplasmic domain expressed in baculovirus expression system at 1 uM relative to control. In short, it runs like this:
as §1

Structures are written as SMILES.

Chain of Myosin light chain kinase 2, skeletal/cardiac muscle (Homo sapiens) (Q9H1R3 whole entry): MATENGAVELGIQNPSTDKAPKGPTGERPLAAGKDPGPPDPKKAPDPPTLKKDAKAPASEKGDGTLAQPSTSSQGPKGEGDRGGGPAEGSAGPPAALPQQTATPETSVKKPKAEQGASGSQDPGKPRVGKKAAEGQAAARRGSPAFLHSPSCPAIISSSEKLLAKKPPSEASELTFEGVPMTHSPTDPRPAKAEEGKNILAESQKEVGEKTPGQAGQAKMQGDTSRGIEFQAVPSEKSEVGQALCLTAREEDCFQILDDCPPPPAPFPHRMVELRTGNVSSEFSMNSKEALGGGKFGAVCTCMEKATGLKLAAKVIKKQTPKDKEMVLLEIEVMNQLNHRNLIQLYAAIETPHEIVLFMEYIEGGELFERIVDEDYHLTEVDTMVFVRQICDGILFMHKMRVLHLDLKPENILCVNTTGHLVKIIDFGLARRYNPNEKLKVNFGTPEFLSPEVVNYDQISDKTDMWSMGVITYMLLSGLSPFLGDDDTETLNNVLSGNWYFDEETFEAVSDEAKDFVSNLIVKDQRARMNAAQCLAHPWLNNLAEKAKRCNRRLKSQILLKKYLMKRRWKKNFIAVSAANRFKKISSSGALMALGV
Chain of Insulin receptor (Homo sapiens) (P06213 28-758 limits assumed): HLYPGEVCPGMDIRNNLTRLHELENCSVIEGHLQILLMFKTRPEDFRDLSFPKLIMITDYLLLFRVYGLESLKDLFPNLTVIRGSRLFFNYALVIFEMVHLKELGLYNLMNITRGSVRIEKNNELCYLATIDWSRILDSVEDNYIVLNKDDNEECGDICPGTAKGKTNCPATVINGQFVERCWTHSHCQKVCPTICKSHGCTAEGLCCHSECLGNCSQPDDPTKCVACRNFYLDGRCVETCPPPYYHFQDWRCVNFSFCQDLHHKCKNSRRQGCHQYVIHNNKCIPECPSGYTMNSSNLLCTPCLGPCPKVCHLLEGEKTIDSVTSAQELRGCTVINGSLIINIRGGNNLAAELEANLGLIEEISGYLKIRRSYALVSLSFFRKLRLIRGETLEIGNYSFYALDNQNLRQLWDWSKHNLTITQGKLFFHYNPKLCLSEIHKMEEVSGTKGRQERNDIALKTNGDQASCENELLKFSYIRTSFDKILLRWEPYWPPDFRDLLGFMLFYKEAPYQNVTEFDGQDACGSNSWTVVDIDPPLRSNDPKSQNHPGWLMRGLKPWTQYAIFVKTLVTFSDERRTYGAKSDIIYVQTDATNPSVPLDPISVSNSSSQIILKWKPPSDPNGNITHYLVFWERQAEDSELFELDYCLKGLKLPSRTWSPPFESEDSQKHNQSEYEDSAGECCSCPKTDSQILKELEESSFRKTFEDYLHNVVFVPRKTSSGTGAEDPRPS
Chain of Insulin receptor (Homo sapiens) (P06213 763-1382 limits assumed): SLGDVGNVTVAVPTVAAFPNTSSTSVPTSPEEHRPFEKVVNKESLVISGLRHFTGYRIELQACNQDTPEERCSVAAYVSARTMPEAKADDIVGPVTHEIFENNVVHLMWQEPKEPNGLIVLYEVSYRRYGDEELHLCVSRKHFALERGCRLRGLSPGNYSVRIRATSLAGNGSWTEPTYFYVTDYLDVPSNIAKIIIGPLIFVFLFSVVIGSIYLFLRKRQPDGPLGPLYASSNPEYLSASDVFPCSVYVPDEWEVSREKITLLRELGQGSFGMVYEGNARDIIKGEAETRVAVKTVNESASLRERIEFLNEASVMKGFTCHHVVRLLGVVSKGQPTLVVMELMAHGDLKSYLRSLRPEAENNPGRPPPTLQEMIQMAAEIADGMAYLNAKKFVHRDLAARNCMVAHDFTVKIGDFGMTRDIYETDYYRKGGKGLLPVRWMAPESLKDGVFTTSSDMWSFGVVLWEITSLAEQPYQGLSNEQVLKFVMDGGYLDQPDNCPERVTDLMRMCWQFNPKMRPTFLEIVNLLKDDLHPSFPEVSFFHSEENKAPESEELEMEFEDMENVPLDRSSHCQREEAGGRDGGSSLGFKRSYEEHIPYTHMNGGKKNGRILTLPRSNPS
Chain of Mitogen-activated protein kinase 1 (Homo sapiens) (P28482 whole entry): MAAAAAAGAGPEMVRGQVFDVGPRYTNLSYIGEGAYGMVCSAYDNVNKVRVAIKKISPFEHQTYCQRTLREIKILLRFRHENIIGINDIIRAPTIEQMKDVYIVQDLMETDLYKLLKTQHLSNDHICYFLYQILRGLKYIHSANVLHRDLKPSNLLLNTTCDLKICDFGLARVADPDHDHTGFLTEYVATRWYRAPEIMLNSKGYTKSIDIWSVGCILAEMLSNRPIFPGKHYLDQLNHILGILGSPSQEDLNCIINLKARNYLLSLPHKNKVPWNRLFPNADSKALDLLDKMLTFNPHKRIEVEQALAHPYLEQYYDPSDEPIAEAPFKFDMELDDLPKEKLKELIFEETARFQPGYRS

`COc1ccc(S(C)(=O)=O)cc1C(=O)Nc1cccc(-c2nncn2C(C)C)n1`: the inhibition in [1] is 6%; in [2], 8%; in assay [3], 3%; in assay [4], 11%; in assay [5], -1%; in [6], 0%. The inhibition in assay [7] was determined as 4%; in assay [8], 0%; in assay [9], 6%; in assay [10], 1%; in [11], 2%.

For `COc1cc(C)c(C(N)=O)cc1C(=O)Nc1cccc(-c2nncn2C(C)C)n1`, the inhibition is 20% in [1]; -1% in assay [2]; 0% in assay [3]; 2% in assay [4]; 40% in [5]; 17% in assay [6]. Moreover, the inhibition in [7] is 57%; in assay [8], 0%; in assay [9], 0%; in assay [10], 5%; in assay [11], -2%.

Consider `COc1ccc(C(N)=O)cc1C(=O)Nc1cccc(-c2nncn2C(C)C)n1`, for which the inhibition in [1] is 19%; in assay [2], 1%; in [3] it was -10%; in assay [4], 3%; in assay [5] it was 0%; in assay [6], 11%. The inhibition in assay [7] turned out to be 33%; in [8], 7%; in assay [9], 10%; in [10], 11%; in [11], 6%.

As to `COc1cc(C)c(S(C)(=O)=O)cc1C(=O)Nc1cccc(-c2nncn2C(C)C)n1`, the inhibition in assay [1] is 2%; in [2] it was -3%; in assay [3], 1%; in assay [4], -1%; in assay [5] it was 10%; in assay [6], 2%. The inhibition is 2% in [7]; 3% in assay [8]; -1% in [9]; 11% in assay [10]; 0% in assay [11].

Take `COc1ccc(S(N)(=O)=O)cc1C(=O)Nc1cccc(-c2nncn2C(C)C)n1`: the inhibition was 8% in [1]; 2% in assay [2]; 8% in [3]; -4% in assay [4]; -1% in [5]; -1% in assay [6]. Moreover, the inhibition was 5% in assay [7]; 1% in assay [8]; 13% in assay [9]; 7% in assay [10]; -1% in [11].

Turning to `COc1cc(C)c(S(N)(=O)=O)cc1C(=O)Nc1cccc(-c2nncn2C(C)C)n1`, the inhibition in [1] is 3%; in assay [2] it was 2%; in assay [3], 6%; in assay [4] it was 5%; in assay [5], 13%; in assay [6], -3%. For the same molecule, the inhibition is 5% in assay [7]; 7% in assay [8]; 7% in [9]; -3% in [10]; -2% in [11].
